Data taken from article PMC3587690 (Bioorganic & medicinal chemistry, 2012).

Tests used:
[1] = test system: A549, MCF-7, MDA-MB-231 and MDA-MB-468; test: MTT growth inhibition, average of four cancer cell lines; type: cell-based; settings: read-out: GI50 Average
Summary of the method: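 Each of the four lines, grown in DMEM with 10% FBS at 37 °C and 5% CO2, was incubated with the test compound for 72 h, and growth was read by MTT absorbance at 570 nm. Percent growth was 100 × (treated − time-0)/(medium control − time-0). GI50 came from non-linear regression of the growth–concentration curve, and the four mean GI50s were averaged. Single experiments were run in duplicate where no SD is given.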

[2] = test system: MCF-7 cells expressing VP16-CREB; test: MTT assay in MCF-7 cells expressing VP16-CREB versus parental MCF-7; type: cell-based; settings: 48 h
Summary of the method: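 MCF-7 cells were lipofected with a plasmid encoding Flag-tagged VP16-CREB. From 2 days post-transfection they were selected in 2 mg/mL G418 until a stable colony formed, and expression was checked by anti-FLAG blot. The stable line and parental MCF-7 were treated in triplicate for 48 h, and live cells were quantified by MTT. Student's t-test was used.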

VEGF [3] = test: VEGF ELISA assay of A549 culture media; type: cell-based; settings: A549 cells, 24 h
Summary of the method: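 A549 cells were treated in duplicate with the indicated test compound concentrations for 24 h. VEGF in the culture medium was measured by ELISA and normalised to medium protein concentration. One-way ANOVA was used.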

Bcl-2 [4] = test: Western blot of Bcl-2 in A549 cells; type: cell-based; settings: increasing concentrations, 48 h
Summary of the method: (§1)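 Exponentially growing A549 cells were treated with different test compound concentrations for 48 h and washed twice in cold PBS (pH 7.4). They were lysed in NP-40 buffer (50 mM Tris-HCl pH 8.0, 5 mM EDTA, 150 mM NaCl, 1 mM DTT, 0.5% NP-40) containing 8 M urea. Equal protein was run on 10% SDS-PAGE, transferred to PVDF and probed with specific antibodies, using GAPDH as the loading control.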

[5] = test system: poly (ADP-ribose) polymerase (PARP); test: Western blot of PARP cleavage in A549 cells; type: cell-based; settings: 48 h
Summary of the method: as §1

NCI-60 cancer cell panel = test: NCI-60 cancer cell panel; type: cell-based; settings: Fig. S1
A549 cells = test: Annexin-V/PI flow cytometry apoptosis assay; type: cell-based; settings: 10 µM, 48 h, vehicle […]
p21 [6] = test: Western blot of p21 in A549 cells; type: cell-based; settings: all concentrations tested, 48 h
Summary of the method: as §1

p21 [7] = test: qRT-PCR of p21 transcript in A549 cells; type: cell-based; settings: 4 h
Summary of the method: (§2)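 Exponentially growing A549 cells were treated in duplicate for 4 h. Total RNA was extracted and DNase-treated at 37 °C for 30 min, then cDNA was made with random primers. Transcripts were quantified by SYBR Green qPCR, normalised to HPRT, using the 2−ΔΔCt method. One-way ANOVA was used.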

Bcl-2 [8] = test: qRT-PCR of bcl-2 transcript in A549 cells; type: cell-based; settings: 4 h
Summary of the method: as §2

VEGF [9] = test: qRT-PCR of VEGF transcript in A549 cells; type: cell-based; settings: 4 h
Summary of the method: as §2

[10] = test system: human foreskin fibroblast (HFF) cells; test: HFF growth inhibition, trypan blue exclusion assay; type: cell-based; settings: 48 h
Summary of the method: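 HFF cells were maintained in DMEM with 10% FBS and penicillin/streptomycin at 37 °C under 5% CO2. Cells were treated with increasing test compound concentrations in triplicate for 48 h, and live cells were counted by trypan blue exclusion.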

[11] = test system: p53-mediated gene transcription; test: p53 transcription reporter assay; type: cell-based; settings: transcription reporter assay (Fig. S2)
[12] = test system: VP16-CREB-mediated gene transcription; settings: cited from earlier work
[13] = test system: normal human mammary epithelial cells (HMEC); test: HMEC growth inhibition, trypan blue exclusion assay; type: cell-based; settings: 10 µM and lower, 48 h
Summary of the method: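 Proliferating normal HMEC were cultured routinely in MEGM complete medium with penicillin/streptomycin at 37 °C under 5% CO2. On the day of treatment the medium was changed to DMEM with 10% FBS. Cells were exposed to various test compound concentrations in triplicate for 48 h, then live cells were counted by trypan blue exclusion. One-way ANOVA was used.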

KIX–KID interaction = KIX–KID interaction (Homo sapiens, UniProt Q92793); settings: cited from earlier work
[14] = test system: CREB-mediated gene transcription in HEK 293T cells; settings: cited from earlier work

Chain of KIX–KID interaction (Q92793 587-666 limits assumed): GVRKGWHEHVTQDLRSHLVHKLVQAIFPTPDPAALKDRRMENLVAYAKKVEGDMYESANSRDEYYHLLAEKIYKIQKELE

Q: With `O=C(Nc1ccc(O)cc1)c1cc2ccccc2cc1O` [Compound 1h, 3-Hydroxy-N-(4-hydroxyphenyl)-2-naphthamide] as the compound, how does the GI50 [1] read?
A: The GI50 was > 50.8 µM.

Q: With `O=C(Nc1cccc(Cl)c1)c1cc2ccccc2cc1O` [Compound 1b, N-(3-Chlorophenyl)-3-hydroxy-2-naphthamide] as the compound, how does the GI50 [1] read?
A: Its GI50 is 3.4 µM.

Q: With `O=C(Nc1ccc(F)c(Cl)c1)c1cc2ccccc2cc1O` [Compound 1l, N-(3-Chloro-4-fluorophenyl)-3-hydroxy-2-naphthamide] as the compound, how does the GI50 [1] read?
A: Its GI50 is 3.39 µM.

Q: With `O=C(Nc1ccc(C(F)(F)F)cc1)c1cc2ccccc2cc1O` [Compound 1i, 3-Hydroxy-N-(4-trifluoromethylphenyl)-2-naphthamide] as the compound, how does the GI50 [1] read?
A: The GI50 was 33.8 µM.

Q: For `O=C(Nc1ccncc1)c1cc2ccccc2cc1O` [Compound 10b, 3-Hydroxy-N-(pyridin-4-yl)-2-naphthamide], which GI50 [1] is on record?
A: The GI50 was 34.9 µM.

Q: With `O=C(Nc1ccc(F)c(F)c1)c1cc2ccccc2cc1O` [Compound 1k, N-(3,4-Difluorophenyl)-3-hydroxy-2-naphthamide] as the compound, how does the GI50 [1] read?
A: The GI50 was 5.35 µM.

Q: Which results are given for `O=C(Nc1ccc(Cl)cc1)c1cc2ccccc2cc1O` [Compound 1a, naphthol AS-E]?
A: sensitivity of MCF-7 cells expressing VP16-CREB compared to parental MCF-7 cells [2]: more resistant; expression of VEGF in culture media (VEGF [3]): down-regulated; expression level of Bcl-2 protein (Bcl-2 [4]): decreased; cleavage of PARP [5]: observed; growth inhibition in NCI-60 panel (NCI-60 cancer cell panel): inhibited the growth of most of the cancer cells; cells undergoing apoptosis (annexin+/PI−) (A549 cells): Up to 19.4%; expression of p21 protein (p21 [6]): unchanged; transcript level of p21 (p21 [7]): essentially unchanged; transcript level of bcl-2 (Bcl-2 [8]): decreased; transcript level of VEGF (VEGF [9]): decreased; toxicity to HFF cells (number of live cells) [10]: did not observe significant toxicity; inhibition of p53-mediated gene transcription [11]: not inhibited; inhibition of VP16-CREB-mediated gene transcription [12]: did not inhibit; toxicity to HMEC (number of live cells) [13]: little or no toxicity; GI50 [1]: 2.38 µM

Q: Which GI50 [1] does the source give for `Nc1ccc(NC(=O)c2cc3ccccc3cc2O)cc1` [Compound 1g, N-(4-Aminophenyl)-3-hydroxy-2-naphthamide] here?
A: Its GI50 is > 59.1 µM.

Q: Which “sensitivity of MCF-7 cells expressing VP16-CREB compared to parental MCF-7 cells” value [2] does the source give for `CN(C(=O)c1cc2ccccc2cc1O)c1ccc(Cl)cc1` [Compound 11] here?
A: Its value is “equally effective”.

Q: And the “inhibition of KIX–KID interaction” value (KIX–KID interaction)?
A: Its value is “did not inhibit”.

Q: What about the “inhibition of CREB's activity” value [14] of the same compound?
A: Its value is “did not inhibit”.

Q: For `O=C(Nc1ccccn1)c1cc2ccccc2cc1O` [Compound 10a, 3-Hydroxy-N-(pyridin-2-yl)-2-naphthamide], which GI50 [1] is on record?
A: The GI50 was 33 µM.

Q: For `O=C(Nc1cnccn1)c1cc2ccccc2cc1O` [Compound 10c, 3-Hydroxy-N-(pyrazin-2-yl)-2-naphthamide], which GI50 [1] is on record?
A: The GI50 was > 47.2 µM.

Q: For `O=C(Nc1ccc(F)cc1)c1cc2ccccc2cc1O` [Compound 1d, N-(4-Fluorophenyl)-3-hydroxy-2-naphthamide], which GI50 [1] is on record?
A: Its GI50 is 6.29 µM.

Q: With `O=C(Nc1ccc(I)cc1)c1cc2ccccc2cc1O` [Compound 1f, 3-Hydroxy-N-(4-iodophenyl)-2-naphthamide] as the compound, how does the GI50 [1] read?
A: The GI50 was 6.52 µM.

Q: With `COc1ccc(NC(=O)c2cc3ccccc3cc2O)cc1` [Compound 1j, 3-Hydroxy-N-(4-methoxyphenyl)-2-naphthamide] as the compound, how does the GI50 [1] read?
A: The GI50 was 61.7 µM.

Q: With `O=C(Nc1ccccc1Cl)c1cc2ccccc2cc1O` [Compound 1c, N-(2-Chlorophenyl)-3-hydroxy-2-naphthamide] as the compound, how does the GI50 [1] read?
A: The GI50 was 7.73 µM.

Q: For `O=C(Nc1ccc(Br)cc1)c1cc2ccccc2cc1O` [Compound 1e, N-(4-Bromophenyl)-3-hydroxy-2-naphthamide], which GI50 [1] is on record?
A: The GI50 was 5.59 µM.
